Assay outcomes as filed in PubChem BioAssay.
An excerpt weighted towards active compounds, which were near 3.6% of everything screened.
Yeast life ext: extends the lifespan of yeast. S. cerevisiae growth with nicotinamide, OD615; deaD strain in restrictive glucose medium. inhibition of the nicotinamide effect, % at 10 µM. actives 0.68% (n = 130,000). AID 775;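 active = inhibition above a set limit, placed 3 SD over the median of all compounds, cut at about 26% in these data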;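 also: 0% = nicotinamide-treated wells and 100% = cells grown without nicotinamide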
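assay system = DeaD-strain S. cerevisiae | measured by = absorbance at 615 nm | probe or stimulus = nicotinamide 1.5 mM | buffer or medium = CSMM-D glucose medium, restrictive | times = 48 h at 30 °C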
Measles CPE: protection of cells from measles virus | Measles virus-infected cells, CPE protection, absorbance | AID 841 | actives 1.5% (n = 140,000) | protection (pct of control), % at 4 µM; in the data active = protection mostly above about 24%, no sharp cut-off; inactive = mostly below about 26%
RAM network inh: blocks the yeast RAM network. S. cerevisiae dse1pr::URA3 reporter, 5-FOA growth OD615, 2 d; analog-sensitive cbk1-as2 kinase mutant strain. inhibition, % at 50 µM. actives 1.8% (n = 190,000);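 active = inhibition above a set limit, 3 SD over mean compound inhibition, cut at about 8.4% in these data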;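 also: 0% = DMSO-only wells with no growth and 100% = 10 µM 1-NA-PP1 full growth; inhibition rescues growth on 5-FOA so higher OD means more RAM inhibition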
Yeast growth inh: chemicals that inhibit yeast BB579 growth in restrictive medium (lifespan-shortening candidates); S. cerevisiae BB579 growth, OD615, 48 h; inhibition, % at 10 µM; actives 0.51% (n = 140,000);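 active = inhibition above a set limit, 3 SD over the mean compound inhibition, cut at about 44% in these data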
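Assay system: S. cerevisiae DeaD strain BB579 yeast. Medium: CSMM-D restrictive synthetic medium containing dextrose (glucose). Times: 4 h cell preincubation, 48 h compound exposure, 30 °C humidified. Signal: OD615 turbidity measurement. Benchmarks: positive control amphotericin B 10 µg/mL.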
Numbers without * were called inactive; nt = not tested or not shown.

SMILES	Yeast life ext	Measles CPE	RAM network inh	Yeast growth inh
C=CCN1C(=O)C(CC(=O)Nc2ccc(OC)cc2)SC1=Nc1ccc(S(N)(=O)=O)cc1 (configuration not stated)	nt	nt	0.4	nt
CCOC(=O)/C(=N\Nc1ccccc1)S(=O)(=O)c1ccccc1	0.8	23.9	-0.1	-28.0
O=C1CCCc2c1cc(C(=O)O)c(=O)n2-c1ccccc1	nt	nt	2.4	nt
Cc1ccc(-c2cccc(C(=O)NCc3ccccc3)n2)c2ccccc12	2.7	6.8	10.3*	-9.2
CCN(CC)C(=O)C(=O)c1cccn1-c1cccc(OC)c1C#N	nt	nt	2.0	nt
COc1ccc(OC)c(NC(=O)COC(=O)/C=C/c2ccccc2Cl)c1	-0.1	8.8	10.3*	-46.5
CCOc1ccccc1NC(=S)N(CCC(C)C)C1CCN(C(C)=O)CC1	nt	nt	0.9	nt
COc1ccc(-c2ocnc2C(=O)N2CCN(C(c3ccccc3)c3ccccc3)CC2)cc1	nt	nt	0.5	nt
C=CCN1C(=O)/C(=C2/Sc3ccc(OC)cc3N2C)SC1=Nc1cccc(O)c1	nt	nt	5.9	nt
COc1cc(/C=N\n2nnnc2N)ccc1OCc1ccc(F)cc1	-9.2	59.7*	1.7	-57.0
COc1ccc(C(=O)c2ccc(N3CCN(C(=O)c4ccc(F)cc4)CC3)c(F)c2)cc1Br	3.2	56.5*	6.3	-63.5
COC(=O)COC(=O)c1ccc(-n2nnnc2SC)cc1	-16.7	53.7*	1.2	-27.5
COc1ccc(N2CCN(C(=O)c3cccc(Br)c3)CC2)c([N+](=O)[O-])c1	nt	nt	2.2	nt
O=C(CCSc1nnc2scc(-c3ccccc3)n12)NCc1ccc2c(c1)OCO2	-0.8	11.8	10.1*	-46.2
CC1=Nc2ccc(C)cc2/C1=C/c1c(N)n2c(S(=O)(=O)C(C)C)nsc2nc1=O	nt	nt	2.0	nt
CC(=O)Nc1ccc(S(=O)(=O)N(c2cccnc2)S(=O)(=O)c2ccc(NC(C)=O)cc2)cc1	nt	11.0	10.0*	-10.8
CNC(=S)/N=C/NOCc1ccc(Cl)cc1Cl	nt	nt	0.5	nt
CCSC1=NSC2=NC(=O)/C(=C\c3coc4ccccc4c3=O)C(=N)N12	38.2*	10.8	4.2	-15.9
COc1ccc(CC(=O)Nc2ccc(C(=O)O)cc2NC(=O)Cc2ccc(OC)cc2)cc1	nt	nt	2.8	nt
CCN(CC)S(=O)(=O)c1ccc(C(=O)N(c2ccc(C)cc2)C2C=CS(=O)(=O)C2)cc1 (configuration not stated)	nt	nt	2.4	nt
O=C(C/C=N\OCc1ccc([N+](=O)[O-])cc1)Nc1ccc(F)cc1F	nt	nt	2.1	nt
CNC(=S)N(Cc1ccc(OC)cc1)C1CC(=O)N(c2ccc(OC)cc2)C1=O (configuration not stated)	nt	15.2	10.4*	-26.6
Cc1cc(C)c2oc(C(=O)Nc3ccc(S(=O)(=O)N4CCC(C)CC4)cc3)cc(=O)c2c1	-1.4	56.3*	5.4	-11.6
CCCCN(C(=O)NC(=O)Nc1ccccc1OC)S(C)(=O)=O	-27.2	27.9*	0.7	-35.3
CCc1c(O)c(/C(C)=N\O)c(=O)n(-c2ccccc2)c1-c1ccccc1	-4.7	2.8	5.0	-13.4
SMILES	Yeast life ext	Measles CPE	RAM network inh	Yeast growth inh
Cn1c(=O)[nH]c(=O)c2c1nc(N1CCCCCC1)n2CCN1CCCCCC1	-6.7	38.6*	1.4	-13.0
CC(C)NCc1nnc(-c2ccccc2Cl)o1	nt	nt	2.3	nt
CCc1c(C)nc(SCC(=O)Nc2nc(-c3ccc(OC)cc3)cs2)[nH]c1=O	nt	nt	10.8*	nt
Oc1ccccc1NCC(O)Cn1ccc2ccccc21 (configuration not stated)	4.7	13.5	0.2	49.7*
N#C/C(=C\Nc1ccccc1SC(F)(F)F)c1nc(-c2ccc(F)cc2)cs1	5.4	32.1	5.1	-17.1
CCSc1nc(O)c(C2OC(=O)c3c2ccc(OC)c3OC)c(=O)n1CC (configuration not stated)	-6.2	10.3	0.0	-0.1
Brc1ccc(-c2ccc(/C=N/Nc3nc4ccccc4[nH]3)o2)cc1	-6.2	9.4	2.8	1.7
CSc1nc(Cl)cc(N2CCOCC2)n1	nt	nt	0.1	nt
COc1ccc(CCNC(=O)Nc2ccc([N+](=O)[O-])cc2)cc1OC	nt	nt	0.4	nt
C=C(C(=O)c1ccccc1)C(C)C(=C)C(=O)c1ccccc1	46.3*	0.1	-0.2	-29.0
O=C(NCc1cccnc1)c1ccc(Cl)c(S(=O)(=O)Nc2ccccc2C(=O)NCc2cccnc2)c1	nt	nt	0.1	nt
Cc1ccc(NC(=O)COC(=O)Cn2nc(C)c([N+](=O)[O-])c2C)c([N+](=O)[O-])c1	0.7	39.7*	6.6	-16.9
CC(NC(=O)CSC(=S)N(C)C)C12CC3CC(CC(C3)C1)C2 (configuration not stated)	12.4	9.4	0.4	-36.9
CCCCCCn1c(=O)c(-c2ccccc2)c(O)c2ccccc21	-1.0	2.3	9.5*	34.2
CC(=O)c1c(OC(=O)c2ccc(C)cc2)c2ccccc2n1C	-19.4	71.2*	3.1	-4.0
Oc1ccc2ccccc2c1/C=N/c1nccs1	74.8*	5.6	0.6	-40.7
CCOCCCNCc1ccc(OCc2ccccc2C)c(OC)c1	nt	nt	0.5	nt
COc1ccc2c(c1)CC/C(=C\C=C\c1ccccc1OC)C2=O	nt	26.1	8.0	-25.7
COCCn1c(=NC(=O)C(C)(C)C)sc2cc([N+](=O)[O-])ccc21	1.6	8.2	2.5	-16.4
CCCCNC(=O)CN1C(=O)NC2(CCCc3ccccc32)C1=O (configuration not stated)	-11.5	4.0	1.1	-40.8
O=C(COC(=O)c1cc([N+](=O)[O-])ccc1NCCO)NCc1cccs1	nt	nt	11.0*	nt
CC(C)CCn1c(=O)c(C(=O)N/N=C/c2cccc(F)c2)c(O)c2ccccc21	38.5*	3.4	0.1	12.6
Cc1nn(Cc2ccc(Cl)cc2Cl)c(C)c1NC(=O)NC12CC3CC(CC(C3)C1)C2	-2.8	8.3	2.2	-17.5
O=C1CC(c2ccco2)CC(O)=C1C=NCCN1CCN(C(=O)Nc2ccc(Cl)cc2)CC1 (configuration not stated)	3.3	5.5	-0.6	-22.2
Nc1c(C(=O)Nc2ccccc2F)sc2nc(-c3ccco3)ccc12	-1.2	nt	9.2*	-73.1
SMILES	Yeast life ext	Measles CPE	RAM network inh	Yeast growth inh
Cn1c(=O)c2c(nc(SCCN3CCOCC3)n2Cc2cccc3ccccc23)n(C)c1=O	-8.7	98.2*	1.5	-61.1
Cc1cc([N+](=O)[O-])ccc1NC(=O)C(C)N1CCN(c2ccccn2)CC1 (configuration not stated)	nt	nt	0.9	nt
COC(=O)C1=C(O)CSC1=Nc1ccc(C)cc1	-4.8	26.0*	1.8	-35.5
Cc1nc(CCNC(=O)Cc2ccc(Cl)cc2)cs1	-8.0	38.9*	-0.3	-3.1
O=C(CSc1nnc(-c2ccccc2)n1Cc1ccco1)Nc1ccc2c(c1)OCCO2	-22.8	15.5	6.2	-24.7
COc1ccc(C(=O)CCNc2cccc(Cl)c2)cc1	-5.1	23.1	1.2	2.2
Cc1ccc(NC(=O)Cc2noc3ccccc23)c(C)c1	2.1	20.8*	1.1	-8.3
Cc1c(O)nc(SCC(=O)Nc2ccc3c4c(cccc24)CC3)n(-c2ccc(F)cc2)c1=O	-1.6	8.6	9.2*	-35.8
N#Cc1c(NC(=O)CCN2C(=O)c3ccccc3C2=O)oc(-c2ccccc2)c1-c1ccccc1	-0.3	1.7	9.5*	-19.8
CCCNC(=O)c1ccccc1NC(=O)c1ccccc1SC	nt	nt	1.4	nt
CNc1oc(Cc2cccc3ccccc23)nc1C#N	-9.1	9.0	0.9	-50.0
Cc1ccc(S(=O)(=O)N(CC(=O)Nc2cccc(N(C)S(C)(=O)=O)c2)c2ccc(Cl)c(Cl)c2)cc1	-0.1	22.7	5.9	-35.8
